In brackets after ≈: the same amount, converted by molar mass. Activity calls are given as the source filed them. No cut-off for these calls is given here.
Columns and labels:
[1] = Antimicrobial activity against Salmonella enterica serovar Newport ATCC 6962 assessed as growth inhibition by microdilution assay; type: functional, Salmonella enterica subsp. enterica serovar Newport
In short: (§1)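 Twofold serial microdilution of peptide (stocks 2 mg mL−1, diluted to 512 μg mL−1 in water with 10% DMSO) in strain medium, about 1 × 10^4 cfu per well. Media: TSB 20 h 37 °C (S. aureus, L. monocytogenes, B. subtilis, E. faecalis); LB 20 h 37 °C (P. aeruginosa, S. enterica, E. coli); Brucella 48 h 37 °C (C. coli). A595 read; MIC = lowest concentration with no visible growth; triplicate.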

[2] = Hemolytic activity in human erythrocytes at 128 to 256 ug/ml measured after 1 hr by absorbance based assay; type: toxicity, cell-based; conditions: erythrocyte, dose 128-256 µg/ml
In short: (§2)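 Washed human donor erythrocytes at 1% hematocrit in PBS pH 7.4 exposed to twofold peptide dilutions (final 2–256 μg mL−1, up to 1% DMSO) for 1 h at 37 °C. After centrifugation, supernatant A405 read. % hemolysis relative to PBS (0%) and 1% Triton X-100 (100%). Triplicate; mean ± SEM.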

[3] = Cytotoxicity against human Caco-2 cells assessed as inhibition of cell viability incubated for 48 hrs by Cell Titer GLO assay; type: toxicity, cell-based
In short: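 Caco-2 cells in DMEM with 10% FCS, seeded 25 000 per well, adhered overnight, then given peptide at 2–256 μg mL−1 in complete medium for 48 h at 37 °C, 5% CO2. Controls: cisplatin 125 μM; 0.1% DMSO medium. Viability by ATP luminescence (CellTiter-Glo) versus untreated cells; IC50 from dose–response; mean ± SEM of at least three independent experiments.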

Enterococcus faecalis = assay: Antimicrobial activity against Enterococcus faecalis ATCC 29212 assessed as growth inhibition by microdilution assay; type: functional; in short: as §1
Bacillus subtilis = assay: Antimicrobial activity against Bacillus subtilis ATCC 23957 assessed as growth inhibition by microdilution assay; type: functional; in short: as §1
Campylobacter coli = assay: Antimicrobial activity against Campylobacter coli ATCC 33559 assessed as growth inhibition by microdilution assay; type: functional; in short: as §1
Pseudomonas aeruginosa [4] = assay: Antimicrobial activity against Pseudomonas aeruginosa ATCC […] assessed as growth inhibition at 128 ug/ml by radial diffusion assay; type: functional, organism-based; conditions: dose 128.0 µg/ml
In short: (§3)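 Agar well diffusion. Overnight cultures inoculated at 1% into 0.75% soft agar (TSB for S. aureus, LB for P. aeruginosa). Each well received 80 μL of peptide at 128 μg mL−1 in water with 10% DMSO; 10% DMSO served as negative control. Inhibition zone diameter scored after strain-specific incubation.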

Staphylococcus aureus [5] = assay: Antimicrobial activity against Staphylococcus aureus ATCC 6538 assessed as growth inhibition by microdilution assay; type: functional; in short: as §1
Staphylococcus aureus [6] = assay: Antimicrobial activity against Staphylococcus aureus ATCC 6538 assessed as growth inhibition at 128 ug/ml by radial diffusion assay; type: functional, organism-based; conditions: dose 128.0 µg/ml; in short: as §3
Clostridium perfringens = assay: Antimicrobial activity against Clostridium perfringens ATCC 3628 assessed as growth inhibition by microdilution assay; type: functional
In short: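 Broth microdilution: twofold serial peptide dilutions in reinforced clostridial medium (RCM), seeded with about 1 × 10^4 cfu per well, incubated 20 h at 37 °C. Working solution 512 μg mL−1 made from a 2 mg mL−1 stock in water with 10% DMSO. Growth read as absorbance at 595 nm. MIC taken as the lowest concentration giving complete inhibition of visible growth; run in triplicate.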

Listeria monocytogenes = assay: Antimicrobial activity against Listeria monocytogenes ATCC 19111 assessed as growth inhibition by microdilution assay; type: functional; in short: as §1
Escherichia coli = assay: Antimicrobial activity against Escherichia coli ATCC 25922 assessed as growth inhibition by microdilution assay; type: functional; in short: as §1
Pseudomonas aeruginosa [7] = assay: Antimicrobial activity against Pseudomonas aeruginosa ATCC […] assessed as growth inhibition by microdilution assay; type: functional; in short: as §1
Staphylococcus aureus [8] = assay: Bacteriostatic activity against Staphylococcus aureus ATCC 6538 assessed as MBC/MIC ratio by microdilution assay; type: functional
In short: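 MIC wells showing complete inhibition were sampled, 10 μL spread on agar and incubated 48 h under strain conditions; MBC = lowest concentration giving no growth on agar. MIC by broth microdilution (TSB 20 h 37 °C for S. aureus; Brucella 48 h 37 °C for C. coli). Triplicate.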

[9] = Hemolytic activity in human erythrocytes assessed as fold decrease at 256 ug/ml measured after 1 hr by absorbance based assay relative to brevibacillin; type: toxicity, cell-based; conditions: erythrocyte, dose 256 µg/ml; in short: as §2
[10] = Hemolytic activity in human erythrocytes at 128 ug/ml measured after 1 hr by absorbance based assay relative to control; type: toxicity, cell-based, Erythrocyte; conditions: at 128 µg/mL, read-out: Activity; in short: as §2
Staphylococcus aureus [11] = assay: Antimicrobial activity against Staphylococcus aureus ATCC 6538 assessed as diameter of growth inhibition at 128 ug/ml by radial diffusion assay; type: functional; conditions: dose 128 µg/ml; in short: as §3
Pseudomonas aeruginosa [12] = assay: Antimicrobial activity against Pseudomonas aeruginosa ATCC […] assessed as diameter of growth inhibition at 128 ug/ml by radial diffusion assay; type: functional; conditions: dose 128 µg/ml; in short: as §3

Row | SMILES | MIC [1] | Activity [2] | IC50 at 48 h [3] | MIC (Enterococcus faecalis) | MIC (Bacillus subtilis) | MIC (Campylobacter coli) | growth inhibition (qualitative call) (Pseudomonas aeruginosa [4]) | MIC (Staphylococcus aureus [5]) | growth inhibition (qualitative call) (Staphylococcus aureus [6]) | MIC (Clostridium perfringens) | MIC (Listeria monocytogenes) | MIC (Escherichia coli) | MIC (Pseudomonas aeruginosa [7]) | Ratio (Staphylococcus aureus [8]) | fold change (FC) [9] | hemolysis at 1 h, 128 ug/ml [10] | Activity (Staphylococcus aureus [11]) | Activity (Pseudomonas aeruginosa [12])
1 | C/C=C(/NC(=O)[C@@H](O)[C@@H](C)CC)C(=O)N[C@@H](CC(C)C)C(=O)N[C@H](CCCN)C(=O)N[C@H](C(=O)N[C@H](C(=O)N[C@H](C(=O)N[C@H](CCCCN)C(=O)N[C@H](C(=O)N[C@H](C(=O)N[C@@H](CCCCN)C(=O)N[C@H](Cc1ccc(O)cc1)C(=O)N[C@@H](CC(C)C)C(=O)N[C@H](C(=O)O)C(C)C)C(C)C)C(C)C)C(C)C)[C@@H](C)CC)[C@@H](C)CC | > 128 µg/mL | Non-toxic | > 256 µg/mL | > 128 µg/mL | > 128 µg/mL | 32 µg/mL | inactive | > 128 µg/mL | inactive | > 128 µg/mL | 128 µg/mL | > 128 µg/mL | > 128 µg/mL |  |  |  |  | 
2 | C/C=C(/NC(=O)[C@@H](O)[C@@H](C)CC)C(=O)N[C@@H](CC(C)C)C(=O)N[C@H](CCCN)C(=O)N[C@H](C(=O)N[C@H](C(=O)N[C@H](C(=O)N[C@H](CCCCN)C(=O)N[C@H](C(=O)N[C@H](C(=O)N[C@@H](CCCCN)C(=O)N[C@H](Cc1ccc(O)cc1)C(=O)N[C@@H](CC(C)C)C(=O)N[C@H](CO)C(C)C)C(C)C)C(C)C)C(C)C)C(C)C)C(C)C | > 128 µg/mL |  | 87.5 µg/mL (≈ 56.2 µM) | 32 µg/mL | 8 µg/mL | 32 µg/mL |  | 4 µg/mL |  | 16 µg/mL | 4 µg/mL | 64 µg/mL | 4 µg/mL | 8 | 25 | 0.65% | 11 mm | 12 mm
